Source: ChEMBL document CHEMBL3585317, “Structures and Biological Evaluations of Agelasines Isolated from the Okinawan Marine Sponge Agelas nakamurai” (J Nat Prod, 2015)
Structures can show the parent of a compound that is named as a salt. The source made the active and inactive calls. The calls are words filed in the database; no cut-off is given here.

Assays:
[1] = target: T1, Tyrosine-protein phosphatase non-receptor type 1 (Homo sapiens, UniProt P18031); assay: Inhibition of human recombinant PTP1B using pNPP as substrate assessed as rate of hydrolysis incubated for 10 mins prior to substrate addition measured after 30 mins by microplate reader analysis
T1 sequence (P18031 whole entry): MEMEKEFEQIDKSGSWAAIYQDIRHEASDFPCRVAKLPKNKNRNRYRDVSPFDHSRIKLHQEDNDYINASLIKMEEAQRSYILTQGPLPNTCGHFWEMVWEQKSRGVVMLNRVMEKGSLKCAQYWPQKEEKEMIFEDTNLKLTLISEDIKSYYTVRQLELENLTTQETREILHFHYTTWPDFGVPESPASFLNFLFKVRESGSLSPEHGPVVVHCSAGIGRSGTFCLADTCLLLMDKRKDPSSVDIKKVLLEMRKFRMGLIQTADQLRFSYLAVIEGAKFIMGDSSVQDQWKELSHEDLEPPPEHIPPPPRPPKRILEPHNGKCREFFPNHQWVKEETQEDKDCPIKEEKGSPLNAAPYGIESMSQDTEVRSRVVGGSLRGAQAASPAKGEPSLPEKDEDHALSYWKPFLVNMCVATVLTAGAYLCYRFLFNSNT

[2] = Cytotoxicity against human HuH7 cells after 72 hrs by WST1 assay; assay type: functional, cell-based; details: Huh-7, 72 h
Method in brief: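 1 × 10^4 cells/well seeded, cultured overnight, then exposed to compound 72 h; vehicle control 0.1% EtOH. WST-1 reagent (0.5 mM WST-1, 0.02 mM 1-methoxy-5-methylphenazinium methylsulfate) added, 60 min at 37 °C. Viability = treated/control absorbance × 100%.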

[3] = Cytotoxicity against human EJ1 cells after 72 hrs by WST1 assay; assay type: functional, cell-based; details: EJ1, 72 h
Method in brief: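 1 × 10^4 cells/well seeded, cultured overnight, then exposed to compound 72 h; vehicle control 0.1% EtOH. WST-1 reagent (0.5 mM WST-1, 0.02 mM 1-methoxy-5-methylphenazinium methylsulfate) added, 60 min at 37 °C. Absorbance 438 nm (reference 620 nm). Viability = treated/control absorbance × 100%.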

[4] = tested on: Mycolicibacterium smegmatis; assay: Antimycobacterial activity against Mycobacterium smegmatis NBRC 3207 assessed as inhibition zone at 10 ug/disc after 2 days incubation by paper disc method; assay type: functional; details: for zone of inhibition at 10 µg/disc: NBRC 3207, 48 h, read-out: IZ
Method in brief: (§1)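 Disc diffusion: strain grown in Middlebrook 7H9 broth (0.05% polysorbate 80, 0.5% glycerol, 10% OADC) 2 days at 37 °C, adjusted to 1.0 × 10^6 CFU/mL, spread on same medium with 1.5% agar. Sample in CH3OH dried onto 6 mm filter disc, placed on plate, 2 days at 37 °C. Controls: streptomycin sulfate 5 μg/disc, CH3OH.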

[5] = tested on: Mycolicibacterium smegmatis; assay: Antimycobacterial activity against Mycobacterium smegmatis NBRC 3207 assessed as inhibition zone at 20 ug/disc after 2 days incubation by paper disc method; assay type: functional; details: NBRC 3207, 48 h, read-out: IZ; method in brief: as §1

IC50 [1] [µM] | Structure (SMILES) | IC50 [2] [µM] | IC50 [3] [µM] | growth inhibition (GI) [4] | zone of inhibition at 10 µg/disc [4] [mm] | zone of inhibition at 20 µg/disc [5] [mm]
> 23 | CC1=CC(=O)C[C@H](C)[C@@]1(C)CC/C(C)=C/CC/C(C)=C/C[n+]1cn(C)c2ncnc(N)c21 | > 50 | > 50 |  |  | 
> 23 | CC1=CC(=O)C[C@H]2[C@](C)(CC/C(C)=C/C[n+]3cn(C)c4ncnc(N)c43)[C@@H](C)CC[C@@]12C | > 50 | > 50 | inactive |  | 
> 23 | CC1=CC(=O)C[C@@H]2[C@@](C)(CC/C(C)=C/C[n+]3cn(C)c4ncnc(N)c43)[C@H](C)CC[C@@]12C | > 50 | > 50 |  |  | 
> 24 | C=C1CCCC(C)(C)[C@H]1CC/C(C)=C/CC/C(C)=C/C[n+]1cn(C)c2ncnc(N)c21 | > 50 | > 50 |  | 10 | 14
> 23 | CC1=CCC[C@H](C)[C@@]1(C)CCC(C)(O)CCC/C(C)=C/C[n+]1cn(C)c2ncnc(N)c21 (stereo partly specified) | > 50 | > 50 |  |  | 10

The next lines start with the molecule.

Structure (SMILES) | IC50 [1] [µM] | IC50 [2] [µM] | IC50 [3] [µM] | growth inhibition (GI) [4] | zone of inhibition at 10 µg/disc [4] [mm] | zone of inhibition at 20 µg/disc [5] [mm]
CC1=CCC[C@@H]2[C@@](C)(CC/C(C)=C/Cn3c[n+](C)c4ncnc(N)c43)[C@H](C)CC[C@@]12C [AGELASINE B] | > 24 | 22 | 19 |  | 12 | 15
C/C(=C\Cn1c[n+](C)c2ncnc(N)c21)CC[C@]1(C)[C@@H](C)CC[C@@]2(C)C(COC(=O)c3ccc[nH]3)=CCC[C@@H]12 [AGELINE B] | > 19 | > 50 | > 50 |  | 9 | 12
CC1=CCC[C@H](C)[C@@]1(C)CC/C(C)=C/CC/C(C)=C/Cn1c[n+](C)c2ncnc(N)c21 [AGELINE A] | > 24 | 24 | 16 |  | 14 | 20
C/C(=C\Cn1c[n+](C)c2ncnc(N)c21)CC[C@]1(C)[C@@H](C)CC[C@@]2(C)C(COC(=O)c3cc(Br)c[nH]3)=CCC[C@@H]12 | 15 | 26 | 18 |  | 10 | 12
C=C1CC[C@@H]2C(C)(C)CCC[C@@]2(C)[C@@H]1CC/C(C)=C/Cn1c[n+](C)c2ncnc(N)c21 [AGELASINE D] | > 24 | 36 | 19 |  | 14 | 18
COc1cccc2c1C(=O)c1c(O)c3c(c(O)c1C2=O)C[C@@](O)(C(=O)CO)C[C@@H]3O[C@H]1C[C@H](N)[C@H](O)[C@H](C)O1 [DOXORUBICIN] |  |  | 0.023 |  |  | 
CN[C@@H]1[C@H](O[C@H]2[C@H](O[C@H]3[C@H](O)[C@@H](O)[C@H](N=C(N)N)[C@@H](O)[C@@H]3N=C(N)N)O[C@@H](C)[C@]2(O)C=O)O[C@@H](CO)[C@H](O)[C@H]1O [STREPTOMYCIN SULFATE] |  |  |  |  | 30 | 
CC1=CCC[C@H]2[C@](C)(CC/C(C)=C/Cn3c[n+](C)c4ncnc(N)c43)[C@@H](C)CC[C@@]12C [AGELASINE A] | > 24 | > 50 | 42 |  | 12 | 14
